Converted amounts (≈) assume the structure as drawn.

A short description of assay [1]: Effect on calcein accumulation in multidrug-resistant human 2780AD cells at 25 ug/ml relative to control. In kind it is functional, A2780 ADR. In a few lines: (§1)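 Multidrug-resistant human ovarian cancer 2780AD cells were exposed to test compounds at […], with verapamil as the positive control. Calcein accumulated in the cells was measured relative to a control experiment. Values are the mean of triplicate determinations.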

In assay [2] the test system is WI-38 VA13. The assay can be described thus: Cytotoxicity againt human VA13 cells. In kind it is functional, cell-based. A digest of the protocol:
(§2)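 IC50 was determined against WI-38, VA-13 and HepG2 cells and is given as the mean of duplicate determinations.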

Assay [3] is described as follows: Effect on calcein accumulation in multidrug-resistant human 2780AD cells at 2.5 ug/ml relative to control. The class given is functional, A2780 ADR. A digest of the protocol:
as §1

Assay [4] can be described thus: Effect on calcein accumulation in multidrug-resistant human 2780AD cells at 0.25 ug/ml relative to control. The class given is functional, A2780 ADR. A digest of the protocol: as §1
Assay [5] can be described thus: Cytotoxicity againt human WI38 cells. As to conditions: WI-38. In kind it is cell-based. A digest of the protocol: as §2
For assay [6], the system named is HepG2. The assay can be described thus: Cytotoxicity againt human HepG2 cells. In kind it is functional, cell-based. In a few lines:
as §2

A short description of assay [7]: Cytotoxicity againt multidrug-resistant human 2780AD cells. In kind it is functional, cell-based. The following applies: A2780 ADR. In a few lines: (§3)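 Each drug was tested alone or with a modulator added at final […]; verapamil was the reference modulator. Values are the mean of triplicate determinations.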
Assay [8] deals with A2780. Put plainly: Cytotoxicity againt human A2780 cells. The class given is functional, cell-based. A digest of the protocol:
as §3

For the compound `CC(=O)O[C@@H]1[C@@H]2CC(=O)C(C)=C([C@@H](OC(C)=O)[C@H](OC(C)=O)[C@]3(C)CC[C@H](O)[C@@](O)(CO)[C@@H]13)C2(C)C`, the values for the Activity in assay [1], in assay [3] and in assay [4] were 88%, 94% and 79%, respectively. Also, the results for the IC50 in assay [2], in assay [5] and in assay [6] were 9.73 µg/mL (≈ 19.1 µM), 85.3 µg/mL (≈ 167 µM) and greater than 100 µg/mL, respectively.

`CC(=O)OC[C@]1(O)[C@@H](O)CC[C@@]2(C)[C@@H](OC(C)=O)[C@H](OC(C)=O)C3=C(C)C(=O)C[C@@H]([C@@H](O)[C@@H]21)C3(C)C`: the figures for the Activity in assay [1], in assay [3] and in assay [4] were 126%, 97% and 88%, respectively. In addition, the IC50 in assay [2] was 8.47 µg/mL (≈ 16.6 µM); in assay [5], greater than 100 µg/mL; in assay [6], greater than 100 µg/mL.

Consider `CC1=C2[C@@H](O)[C@H](O)[C@]3(C)CC[C@H]4OC[C@@]4(O)[C@H]3[C@H](OC(=O)c3ccccc3)[C@H](CC1=O)C2(C)C`, for which the Activity is 106% in assay [1], 110% in assay [3] and 105% in assay [4]. Besides, the IC50 was greater than 100 µg/mL in assay [2], greater than 100 µg/mL in assay [5] and 67.7 µg/mL (≈ 144 µM) in assay [6].

In the case of `CC(=O)O[C@@H]1[C@@H]2C[C@H](O)C(C)=C([C@@H](OC(C)=O)[C@H](OC(C)=O)[C@]3(C)CC[C@H]4OC[C@@]4(O)[C@@H]13)C2(C)C`, the figures for the Activity in assay [1], in assay [3] and in assay [4] were 95%, 95% and 94%, respectively. Moreover, the IC50 is 81.5 µg/mL (≈ 165 µM) in assay [2], 8.39 µg/mL (≈ 17 µM) in assay [5] and greater than 100 µg/mL in assay [6].

With `CC(=O)O[C@H]1C(=O)[C@]2(C)CC[C@H]3OC[C@@]3(O)[C@H]2[C@H](OC(=O)c2ccccc2)[C@@H]2C[C@H](O)C(C)=C1C2(C)C`, the Activity in assay [1] was 163%; in assay [3], 129%; in assay [4], 96%. Besides, the IC50 in assay [2] stood at 77 µg/mL (≈ 150 µM); in assay [5] it was 54.2 µg/mL (≈ 106 µM); in assay [6], 69.9 µg/mL (≈ 136 µM).

For `CC(=O)O[C@H]1[C@H](O)C2=C(C)C(=O)C[C@@H]([C@@H](OC(=O)c3ccccc3)[C@H]3[C@@]1(C)CC[C@H]1OC[C@]13O)C2(C)C`, the Activity in assay [1] is 134%; in assay [3] it was 118%; in assay [4], 115%. Besides, the IC50 worked out at 67 µg/mL (≈ 131 µM) in assay [2], 0.67 µg/mL (≈ 1.31 µM) in assay [5] and 43.2 µg/mL (≈ 84.3 µM) in assay [6].

In the case of `CC(=O)O[C@@H]1[C@@H]2C[C@@H](O)C(C)=C([C@@H](OC(C)=O)[C@H](OC(C)=O)[C@]3(C)CC[C@H]4OC[C@@]4(O)[C@@H]13)C2(C)C`, the Activity in assay [1] is reported as 96%; in assay [3] it was 95%; in assay [4], 82%. Also, the IC50 is greater than 100 µg/mL in assay [2], 76.2 µg/mL (≈ 154 µM) in assay [5] and greater than 100 µg/mL in assay [6].

For the compound `CC(=O)O[C@H]1C(=O)[C@]2(C)CC[C@H]3OC[C@@]3(O)[C@H]2[C@H](OC(=O)c2ccccc2)[C@@H]2CC(=O)C(C)=C1C2(C)C`, the Activity in assay [1] was 137%; in assay [3] it was 120%; in assay [4], 101%. The IC50 is 7.93 µg/mL (≈ 15.5 µM) in assay [2], 7.38 µg/mL (≈ 14.5 µM) in assay [5] and 30.1 µg/mL (≈ 59 µM) in assay [6].

As for `CC(=O)O[C@@H]1C2=C(C)C(=O)C[C@@H]([C@@H](OC(=O)c3ccccc3)[C@H]3[C@@](C)(CC[C@H]4OC[C@]43O)[C@H]1OC(C)=O)C2(C)C`, the Activity is recorded as 135% in assay [1], 119% in assay [3] and 97% in assay [4]. The IC50 was 51.9 µg/mL (≈ 93.6 µM) in assay [2], 0.82 µg/mL (≈ 1.48 µM) in assay [5] and 7.32 µg/mL (≈ 13.2 µM) in assay [6].

For the compound `CC(=O)OC[C@]1(O)[C@@H](O)CC[C@@]2(C)[C@@H](OC(C)=O)[C@H](OC(C)=O)C3=C(C)C(=O)C[C@@H]([C@@H](OC(=O)/C=C/c4ccccc4)[C@@H]21)C3(C)C`, the Activity is on record as 145% in assay [1], 116% in assay [3] and 88% in assay [4]. In addition, the figures for the IC50 in assay [2], in assay [5] and in assay [6] were 82.3 µg/mL (≈ 128 µM), 68.1 µg/mL (≈ 106 µM) and 2.14 µg/mL (≈ 3.34 µM), respectively.

As for `CC(=O)O[C@H]1C(=O)[C@]2(C)CC[C@H](O)[C@@](O)(CO)[C@H]2[C@H](OC(=O)c2ccccc2)[C@@H]2CC(=O)C(C)=C1C2(C)C`, the results for the Activity in assay [1], in assay [3] and in assay [4] were 112%, 114% and 88%, respectively. For the same compound, the IC50 was 59.6 µg/mL (≈ 113 µM) in assay [2], 57.4 µg/mL (≈ 109 µM) in assay [5] and 33.4 µg/mL (≈ 63.2 µM) in assay [6].

Turning to `CC(=O)O[C@@H]1C2=C(C)C(=O)C[C@@H]([C@@H](OC(=O)c3ccccc3)[C@H]3[C@@](C)(CC[C@H]4OC[C@]43O)[C@H]1O)C2(C)C`, the Activity in assay [1] is recorded as 140%; in assay [3], 102%; in assay [4], 99%. The figures for the IC50 in assay [2], in assay [5] and in assay [6] were greater than 100 µg/mL, 42.3 µg/mL (≈ 82.5 µM) and 77.7 µg/mL (≈ 152 µM), respectively.

For `CC(=O)O[C@@]12CO[C@@H]1C[C@H](O)[C@@]1(C)C(=O)[C@H](O)C3=C(C)[C@@H](O)C[C@@](O)([C@@H](OC(=O)c4ccccc4)[C@H]21)C3(C)C`, the Activity in assay [1] is 93%; in assay [3], 90%; in assay [4], 95%.

Take `CC(=O)O[C@@H]1[C@@H]2CC(=O)C(C)=C([C@@H](OC(C)=O)[C@H](OC(C)=O)[C@]3(C)CC[C@H]4OC[C@@]4(O)[C@@H]13)C2(C)C`: the Activity in assay [1] was 123%; in assay [3] it was 120%; in assay [4], 115%. Further, the results for the half-maximal inhibitory concentration (IC50) in assay [2], in assay [5] and in assay [6] were greater than 100 µg/mL, 77 µg/mL (≈ 156 µM) and greater than 100 µg/mL, respectively.

On to `COc1ccc(CCN(C)CCCC(C#N)(c2ccc(OC)c(OC)c2)C(C)C)cc1OC` (stereo unspecified), for which the Activity in assay [1] is reported as 140%; in assay [3], 103%; in assay [4], 99%.

Consider `CC(=O)O[C@H]1C(=O)[C@@]2(C)[C@H]([C@H](OC(=O)c3ccccc3)[C@]3(O)C[C@H](O)C(C)=C1C3(C)C)[C@]1(OC(C)=O)CO[C@@H]1C[C@@H]2O` [BACCATIN III], for which the Activity in assay [1] is on record as 81%; in assay [3], 84%; in assay [4], 93%. For the same compound, the values for the IC50 in assay [2], in assay [5] and in assay [6] were 0.84 µg/mL (≈ 1.43 µM), 16.1 µg/mL (≈ 27.4 µM) and 9.91 µg/mL (≈ 16.9 µM), respectively.

As to `COc1cccc2c1C(=O)c1c(O)c3c(c(O)c1C2=O)C[C@@](O)(C(=O)CO)C[C@@H]3O[C@H]1C[C@H](N)[C@H](O)[C@H](C)O1` [DOXORUBICIN], the IC50 in assay [7] was determined as 909 nM; in assay [8] it was 13 nM.

Regarding `CC(=O)O[C@H]1C(=O)[C@@]2(C)[C@H]([C@H](OC(=O)c3ccccc3)[C@]3(O)C[C@H](OC(=O)[C@H](O)[C@@H](NC(=O)c4ccccc4)c4ccccc4)C(C)=C1C3(C)C)[C@]1(OC(C)=O)CO[C@@H]1C[C@@H]2O` [PACLITAXEL], the IC50 was 535 nM in assay [7] and 0.7 nM in assay [8].

`CC[C@]1(O)C[C@H]2CN(CCc3c([nH]c4ccccc34)[C@@](C(=O)OC)(c3cc4c(cc3OC)N(C=O)[C@H]3[C@@](O)(C(=O)OC)[C@H](OC(C)=O)[C@]5(CC)C=CCN6CC[C@]43[C@@H]65)C2)C1` [VINCRISTINE]: the IC50 in assay [7] was 895 nM; in assay [8], 0.9 nM.

These data come from ChEMBL document CHEMBL1139110, “Structure-activity relationships of some taxoids as multidrug resistance modulator” (Bioorg Med Chem Lett, 2007).
